The source of these data is ChEMBL document CHEMBL6096643 (Bioorg Med Chem, 2024).

Data set [1] is described as follows: Disruption of microtubule network in rat A10 cells incubated for 18 hrs by fluorescence microscopic analysis. The format is cell-based. In short, it runs like this: (§1)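 A-10 cells on glass coverslips exposed to a range of compound concentrations for 18 h. Cells fixed, microtubules stained with β-tubulin antibody, nuclei with DAPI, then viewed by fluorescence microscopy. Microtubule loss estimated visually, EC50 taken from dose-response curves, two independent experiments.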

Data set [2] can be described thus: Cytotoxicity against human HPDE cells measured after 48 hrs by CellTiter 96 Aqueous One Solution Cell Proliferation Assay. The format is toxicity, cell-based.
The test system of a further data set is MIA PaCa-2. Briefly: Cytotoxicity against human MIA PaCa-2 cells at 1.562 to 100 uM measured after 48 hrs by CellTiter 96 Aqueous One Solution Cell Proliferation Assay. The format is functional, cell-based. The settings on record: dose 1.562-100 µM.
Data set [3] is described as follows: Inhibition of bovine brain tubulin polymerization preincubated for 15 mins followed by GTP addition and measured after 20 mins. Further details: species or system Bos taurus.
In data set [4] the target is T1, Tubulin (Homo sapiens) (UniProt P68371+Q9H4B7+P0DPH7+P68366+Q13509+Q71U36+P04350+Q3ZCM7+P07437+P68363+Q9BQE3+Q6PEY2+Q13885+Q9BVA1+Q9BUF5). Briefly: Inhibition of [3H]colchicine binding to tubulin (unknown origin) at 50 uM relative to control. The format is protein-complex assay. The procedure, abridged:
(§2)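 Tubulin at 1.0 μM (0.1 mg/mL), [3H]colchicine at 5.0 μM, compounds at 5 or 50 μM. Bound colchicine measured by DEAE-cellulose filter method; triplicate experiments.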

A further data set concerns MCF7. Briefly: Antiproliferative activity against human MCF7 cells assessed as cell growth inhibition measured after 48 hrs by sulforhodamine B assay. The format is functional, cell-based. The settings on record: MCF7, 48 h. The procedure, abridged: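 MCF-7 cells grown 24 h without drug, then 48 h with varying compound concentrations. Total cell protein measured by sulforhodamine B assay; IC50 for growth inhibition derived.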

Data set [5] has as its target T1, Tubulin (Homo sapiens). In words: Inhibition of [3H]colchicine binding to tubulin (unknown origin) at 5 uM relative to control. The format is protein-complex assay. In short, it runs like this: as §2
For data set [6], the system named is A10. Briefly: Disruption of microtubule network in rat A10 cells at 2.5 uM incubated for 18 hrs by fluorescence microscopic analysis. The format is cell-based. In short, it runs like this: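 Rat A-10 cells grown on glass coverslips, exposed 18 h to a range of compound concentrations (single-concentration image at 2.5 μM), then fixed. Microtubules stained by indirect immunofluorescence with β-tubulin antibody, nuclei with 4,6-diamidino-2-phenylindole. Interphase microtubule loss scored visually by fluorescence microscopy against vehicle control.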

The next data set has as its system HCT-116. Briefly: Cytotoxicity against human HCT-116 cells measured after 48 hrs by CellTiter 96 Aqueous One Solution Cell Proliferation Assay. The data set is classed as functional, cell-based. The settings on record: HCT-116, 48 h.
In data set [7] the test system is A10. Briefly: Disruption of microtubule network in rat A10 cells at 15 uM incubated for 18 hrs by fluorescence microscopic analysis. The data set is classed as cell-based. In short, it runs like this:
as §1

Data set [8] relates to A10. Briefly: Disruption of microtubule network in rat A10 cells at 20 uM incubated for 18 hrs by fluorescence microscopic analysis. The format is cell-based. In short, it runs like this:
as §1

Active and inactive are the calls of the source. The rule behind the calls is not given here.

Broadly, the EC50 is the concentration needed to bring the measured effect to its halfway point. As a reminder, the IC50 is the midpoint of a concentration-inhibition curve. `COc1ccc(/C=C\c2cc(OC)c(OC)c(OC)c2)cc1O` [COMBRETASTATIN A4] displayed a 50% effective concentration (EC50) in [1] of less than 0.025 µM. In data set [2], this compound registered an IC50 at 48 h greater than 50 µM.

A word on the inhibition: it is the drop in the measured response relative to a control, in per cent. As to `COc1ccc(C(=O)c2cc(OC)c(OC)c(OC)c2)cc1B(O)O`, in the data set with MIA PaCa-2, the Activity result is “Active; Compound Showed Less Toxicity Than Hct-116 Cells”. Besides, the values for the IC50 (in data set [3]; in the data set on MCF7) were 12 µM and 0.3 µM, respectively. This compound also displayed an EC50 in data set [1] of 5 µM. The inhibition stood at 59% at Tubulin (Homo sapiens) [4] and 21% at Tubulin (Homo sapiens) [5]. Moreover, in the data set with A10 [6], the result was Active. The compound also displayed an IC50 at 48 h in data set [2] greater than 50 µM.

Compound `COc1ccc(C(=O)c2cc(OC)c(OC)c(OC)c2)cc1O` [PHENSTATIN] gave an IC50 in data set [3] of 1 µM. At Tubulin (Homo sapiens) [4], the inhibition result is “inactive”. For the same compound, the inhibition on Tubulin (Homo sapiens) [5] worked out at 86%. The same compound had an IC50 at 48 h in data set [2] greater than 50 µM.

Regarding `COc1cc(C(=O)c2cnc(OC)c(B(O)O)c2)cc(OC)c1OC`, the results for the IC50 (in [3]; with MCF7) were greater than 40 µM and greater than 2.5 µM, respectively. In [1], this compound yielded an EC50 greater than 50 µM. Further, the inhibition entry at Tubulin (Homo sapiens) [4] and on Tubulin (Homo sapiens) [5] was “inactive” in each case. This compound also yielded an IC50 at 48 h in data set [2] greater than 50 µM.

With `COc1cc(/C=C\c2cccc(B(O)O)c2)cc(OC)c1OC`, the IC50 in [3] is 27 µM; in the data set with MCF7 it was 0.85 µM; in the data set with HCT-116, less than 5 µM. Further, it took 9 µM to reach a half-maximal effect in data set [1] (EC50). Also, the inhibition entry on Tubulin (Homo sapiens) [4] and at Tubulin (Homo sapiens) [5] was “inactive” each time. The same compound displayed an IC50 at 48 h in data set [2] greater than 50 µM.

With `COc1cc(/C=C\c2cnc(OC)c(B(O)O)c2)cc(OC)c1OC`, the IC50 is 30 µM in data set [3], 0.39 µM with MCF7 and less than 5 µM with HCT-116. For the same compound, in data set [1], the response was half-maximal at 9 µM (EC50). For the same compound, the inhibition result on Tubulin (Homo sapiens) [4] and on Tubulin (Homo sapiens) [5] was “inactive” throughout. Further, the outcome with A10 [7] was Active. In data set [2], this compound showed an IC50 at 48 h greater than 50 µM.

In the case of `COc1cc(/C=C\c2ccccc2B(O)O)cc(OC)c1OC`, the Activity result in the data set with MIA PaCa-2 was “Active; Compound Showed Less Toxicity Than Hct-116 Cells”. Besides, the values for the IC50 (in data set [3]; in the data set on MCF7; with HCT-116) were greater than 40 µM, greater than 2.5 µM and less than 5 µM, respectively. For the same compound, the response in data set [1] was half-maximal at 51 µM (EC50). Also, the inhibition result at Tubulin (Homo sapiens) [4] and on Tubulin (Homo sapiens) [5] was “inactive” throughout. This compound also gave an IC50 at 48 h in [2] greater than 50 µM.

As to `COc1ccc(/C=C\c2cc(OC)c(OC)c(OC)c2)cc1B(O)O`, half-maximal inhibition in data set [3] (IC50) required 1.5 µM. A half-maximal response in data set [1] (EC50) required 0.058 µM. The same compound had an inhibition on Tubulin (Homo sapiens) [4] of 99%. For the same compound, the IC50 at 48 h in data set [2] is greater than 50 µM.

With `COc1cc(/C=C\c2ccc(B(O)O)cc2)cc(OC)c1OC`, the IC50 in [3] was 10 µM; with MCF7, 0.48 µM; in the data set on HCT-116 it was less than 5 µM. This compound also showed an EC50 in data set [1] of 4 µM. Besides, the inhibition is 77% on Tubulin (Homo sapiens) [4] and 6.4% on Tubulin (Homo sapiens) [5]. In addition, the outcome with A10 [8] was Active. Moreover, the half-maximal inhibitory concentration (IC50) at 48 h in [2] is greater than 50 µM.
